Results from ChEMBL document CHEMBL1148311, “Synthesis of novel potent dipeptidyl peptidase IV inhibitors with enhanced chemical stability: interplay between the N-terminal amino acid alkyl side chain and the cyclopropyl group of alpha-aminoacyl-l-cis-4,5-methanoprolinenitrile-based inhibitors” (J Med Chem, 2004).

Columns and labels:
Dipeptidyl peptidase 4 = Dipeptidyl peptidase 4 (Sus scrofa, UniProt P22411); assay: In vitro inhibition of porcine Dipeptidylpeptidase IV.
[1] = Half-life in phosphate buffer at 39.5 C and pH 7.2; format: ADME
Method in brief: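 Aqueous solution stability of the dipeptide nitriles in phosphate buffer, pH 7.2, 39.5 °C. Reaction rate followed as disappearance of starting material by reverse-phase HPLC.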

Sequence of Dipeptidyl peptidase 4 (P22411 whole entry): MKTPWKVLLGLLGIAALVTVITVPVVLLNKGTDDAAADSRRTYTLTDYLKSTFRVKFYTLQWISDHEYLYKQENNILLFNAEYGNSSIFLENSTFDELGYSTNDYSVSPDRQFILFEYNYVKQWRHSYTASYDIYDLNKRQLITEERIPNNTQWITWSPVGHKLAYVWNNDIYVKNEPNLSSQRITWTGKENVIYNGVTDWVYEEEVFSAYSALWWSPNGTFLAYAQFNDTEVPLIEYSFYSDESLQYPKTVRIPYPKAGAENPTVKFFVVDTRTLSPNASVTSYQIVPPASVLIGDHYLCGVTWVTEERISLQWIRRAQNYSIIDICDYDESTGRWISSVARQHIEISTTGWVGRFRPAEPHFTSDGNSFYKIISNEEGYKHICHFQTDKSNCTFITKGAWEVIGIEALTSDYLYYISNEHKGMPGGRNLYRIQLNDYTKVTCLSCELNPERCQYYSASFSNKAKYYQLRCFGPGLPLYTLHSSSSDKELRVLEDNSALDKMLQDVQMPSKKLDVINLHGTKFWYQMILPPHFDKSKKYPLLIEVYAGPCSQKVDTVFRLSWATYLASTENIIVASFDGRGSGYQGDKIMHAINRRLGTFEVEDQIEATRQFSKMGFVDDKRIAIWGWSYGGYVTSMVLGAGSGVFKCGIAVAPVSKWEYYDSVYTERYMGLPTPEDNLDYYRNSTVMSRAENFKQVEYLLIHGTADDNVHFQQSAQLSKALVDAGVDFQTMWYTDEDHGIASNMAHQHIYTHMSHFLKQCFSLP

| SMILES | Ki (Dipeptidyl peptidase 4) [nM] | half-life [1] [h] |
| --- | --- | --- |
| CC1(C(N)C(=O)N2C(C#N)C[C@@H]3C[C@@H]32)CCC1 (some centres undefined) | 11 | – |
| N#CC1C[C@@H]2C[C@@H]2N1C(=O)[C@@H](N)Cc1c[nH]c2ccccc12 (some centres undefined) | 230 | – |
| CC(C)(C)[C@H](N)C(=O)N1C(C#N)C[C@@H]2C[C@@H]21 (some centres undefined) | 7 | 42 |
| CCC(C)[C@H](N)C(=O)N1C(C#N)C[C@H]2C[C@H]21 (some centres undefined) | 1620 | – |
| CC(C)[C@H](N)C(=O)N1C[C@H]2C[C@H]2C1C#N.O=C(O)C(F)(F)F (some centres undefined) | 12 | 2 |
| N#CC1C[C@@H]2C[C@@H]2N1C(=O)C(N)C1CCCC1 (some centres undefined) | 4 | – |
| CC1(C(N)C(=O)N2C(C#N)C[C@@H]3C[C@@H]32)CCCC1.O=C(O)C(F)(F)F (some centres undefined) | 7 | 24 |
| CC(C)(C)[C@H](N)C(=O)N1CCC[C@H]1C#N.O=C(O)C(F)(F)F | – | 27 |
| N#CC1C[C@@H]2C[C@@H]2N1C(=O)C1CCCCN1 (some centres undefined) | 10000 | – |
| CC(C)[C@H](N)C(=O)N1C(C#N)C[C@H]2C[C@H]21.O=C(O)C(F)(F)F (some centres undefined) | 29 | 28 |
| CC1(C(N)C(=O)N2C(C#N)C[C@@H]3C[C@@H]32)CCCCC1 (some centres undefined) | 8 | – |
| N#CC1C[C@@H]2C[C@@H]2N1C(=O)C(N)C1CCCCC1.O=C(O)C(F)(F)F (some centres undefined) | 15 | 19 |
| CCC(C)C(N)C(=O)N1CCC[C@H]1C#N.Cl (some centres undefined) | – | 5 |
| CSCC[C@H](N)C(=O)N1C(C#N)C[C@@H]2C[C@@H]21 (some centres undefined) | 135 | – |
| CC(C)(C)[C@H](N)C(=O)N1C[C@H]2C[C@H]2C1C#N.O=C(O)C(F)(F)F (some centres undefined) | 14 | 4 |
| CCC(C)[C@H](N)C(=O)N1C[C@H]2C[C@H]2C1C#N.O=C(O)C(F)(F)F (some centres undefined) | 15 | 4 |
| N#CC1C[C@@H]2C[C@@H]2N1C(=O)[C@@H](N)Cc1ccccc1 (some centres undefined) | 65 | – |
| N#CC1C[C@@H]2C[C@@H]2N1C(=O)C(N)C1CCC1 (some centres undefined) | 12 | – |
| CCC(C)[C@H](N)C(=O)N1CC[C@@H]2C[C@@]21C#N (some centres undefined) | 7500 | – |
| CN[C@H](C(=O)N1C(C#N)C[C@@H]2C[C@@H]21)C(C)C (some centres undefined) | 1940 | – |
| CCC(C)[C@H](N)C(=O)N1C(C#N)C[C@@H]2C[C@@H]21.O=C(O)C(F)(F)F (some centres undefined) | 25 | 22 |
